The source of these data is ChEMBL document CHEMBL3856275, “Discovery of Second Generation Reversible Covalent DPP1 Inhibitors Leading to an Oxazepane Amidoacetonitrile Based Clinical Candidate (AZD7986)” (J Med Chem, 2016).

pIC50: −log10 of the molar value. Values after ≈ are worked out from the molar mass of the structure shown.

The nature of series [1]: Intrinsic clearance in rat hepatocytes assessed per 10^6 cells at 1 uM after 10 to 90 mins by LC-MS/MS method. The class given is ADME, cell-based, Hepatocyte.
Series [2] can be described thus: Apparent permeability across apical to basolateral side in human Caco2 cells at 10 uM after 1 hr by LC-MS method. The following applies: Caco-2.
Series [3] in a line: Apparent permeability across basolateral to apical side in human Caco2 cells at 10 uM after 1 hr by LC-MS method. The following applies: Caco-2. A general note: Caco-2 monolayers are a common model of the intestinal barrier.
The nature of series [4]: Intrinsic clearance in human hepatocytes assessed per 10^6 cells at 1 uM after 10 to 90 mins by LC-MS/MS method. The class given is ADME, cell-based, Hepatocyte.
Series [5] is described as follows: Protein binding in dog plasma at 10 uM after 6 hrs by LC-MS/MS method. The following applies: read-out: PPB (converted). The series is classed as ADME, cell-free, Canis lupus familiaris.
Series [6] in a line: Half life in Han Wistar rat at 1 mg/kg, iv and 3 mg/kg, po. The series is classed as ADME, organism-based. The following applies: in vivo. The method, boiled down: (§1)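 Han Wistar rat PK with 1 mg/kg iv and 3 mg/kg po doses, both in pH3 buffer. Clearance is given in ml/min/kg, Vss in L/kg and t1/2 in h.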
A short description of series [7]: Oral bioavailability in Han Wistar rat at 3 mg/kg. The series is classed as ADME, organism-based. The following applies: in vivo. The method in brief:
as §1

A short description of series [8]: Volume of distribution at steady state in Beagle dog at 1 mg/kg, iv and 2 mg/kg, po. The class given is ADME, organism-based, Canis lupus familiaris. To be noted: in vivo, read-out: Vdss.
The target of series [9] is T1, Dipeptidyl peptidase 1 (Rattus norvegicus, UniProt P80067).
T1 sequence (P80067 whole entry): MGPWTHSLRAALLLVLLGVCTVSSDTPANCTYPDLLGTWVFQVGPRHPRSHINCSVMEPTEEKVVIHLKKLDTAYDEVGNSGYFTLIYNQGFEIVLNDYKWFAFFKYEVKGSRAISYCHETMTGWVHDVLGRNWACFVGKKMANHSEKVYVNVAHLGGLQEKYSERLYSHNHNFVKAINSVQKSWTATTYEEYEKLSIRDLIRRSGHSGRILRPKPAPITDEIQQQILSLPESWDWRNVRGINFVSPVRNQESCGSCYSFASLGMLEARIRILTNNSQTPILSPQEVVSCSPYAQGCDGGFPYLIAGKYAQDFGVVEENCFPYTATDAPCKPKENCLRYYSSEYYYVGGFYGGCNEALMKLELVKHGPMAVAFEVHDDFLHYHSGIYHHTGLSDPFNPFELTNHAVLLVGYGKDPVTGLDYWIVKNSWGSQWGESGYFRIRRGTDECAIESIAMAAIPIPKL
As to the kind of experiment: Inhibition of rat DPP1 using Gly-Arg-AMC as substrate preincubated for 30 mins followed by substrate addition by fluorometric assay.

In series [10] the target is Dipeptidyl peptidase 1 (Canis lupus familiaris, UniProt O97578). As to the kind of experiment: Inhibition of dog DPP1 using Gly-Arg-AMC as substrate preincubated for 30 mins followed by substrate addition by fluorometric assay. The method, boiled down: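 Recombinant dog DPP1 enzyme, run under the same conditions as the human isolated-enzyme assay in a piperazine-based buffer. Compound and enzyme pre-incubated 30 min at rt. Fluorescent dipeptide substrate Gly-Arg-AMC then added and fluorescence read. pIC50 obtained by curve fitting.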
Dipeptidyl peptidase 1 (Canis lupus familiaris, UniProt O97578), sequence (O97578 1-109 limits assumed): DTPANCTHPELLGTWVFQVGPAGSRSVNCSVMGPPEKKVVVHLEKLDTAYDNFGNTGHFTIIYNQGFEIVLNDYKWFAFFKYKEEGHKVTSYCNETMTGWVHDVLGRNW
Dipeptidyl peptidase 1 (Canis lupus familiaris, UniProt O97578), sequence (O97578 200-366 limits assumed): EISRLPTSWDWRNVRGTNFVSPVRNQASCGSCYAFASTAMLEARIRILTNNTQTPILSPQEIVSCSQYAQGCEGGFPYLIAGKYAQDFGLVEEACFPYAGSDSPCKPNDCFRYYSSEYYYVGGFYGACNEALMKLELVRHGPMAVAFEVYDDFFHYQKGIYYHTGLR
Dipeptidyl peptidase 1 (Canis lupus familiaris, UniProt O97578), sequence (O97578 367-435 limits assumed): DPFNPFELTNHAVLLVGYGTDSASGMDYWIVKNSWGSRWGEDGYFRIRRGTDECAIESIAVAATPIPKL

The target of series [11] is Procathepsin L (Homo sapiens, UniProt P07711). Put plainly: Inhibition of human recombinant cathepsin L.
Procathepsin L, sequence (P07711 whole entry): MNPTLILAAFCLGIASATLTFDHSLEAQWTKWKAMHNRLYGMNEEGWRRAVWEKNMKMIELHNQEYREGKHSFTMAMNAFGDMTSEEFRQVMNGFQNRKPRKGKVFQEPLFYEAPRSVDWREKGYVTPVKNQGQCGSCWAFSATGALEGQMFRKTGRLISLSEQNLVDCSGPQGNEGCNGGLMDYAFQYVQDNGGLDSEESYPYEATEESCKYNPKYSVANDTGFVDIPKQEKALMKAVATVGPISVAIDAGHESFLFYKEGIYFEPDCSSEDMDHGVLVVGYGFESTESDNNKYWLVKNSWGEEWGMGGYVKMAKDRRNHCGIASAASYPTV
For series [12], the target named is T2, Cathepsin E (Homo sapiens, UniProt P14091).
T2 sequence (P14091 whole entry): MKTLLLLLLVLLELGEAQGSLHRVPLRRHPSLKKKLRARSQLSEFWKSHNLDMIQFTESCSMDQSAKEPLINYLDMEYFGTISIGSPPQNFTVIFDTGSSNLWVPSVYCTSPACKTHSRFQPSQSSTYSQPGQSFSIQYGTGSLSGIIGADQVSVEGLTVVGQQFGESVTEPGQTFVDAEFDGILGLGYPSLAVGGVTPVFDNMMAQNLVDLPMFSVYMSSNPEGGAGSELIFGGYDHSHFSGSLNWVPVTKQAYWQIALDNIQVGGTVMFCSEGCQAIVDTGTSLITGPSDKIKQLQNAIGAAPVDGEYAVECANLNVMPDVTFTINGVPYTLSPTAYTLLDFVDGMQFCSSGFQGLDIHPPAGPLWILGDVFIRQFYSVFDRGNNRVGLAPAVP
Put plainly: Inhibition of human recombinant cathepsin E.

Series [13] has as its target T3, Pro-cathepsin H (Homo sapiens, UniProt P09668).
T3 sequence (P09668 whole entry): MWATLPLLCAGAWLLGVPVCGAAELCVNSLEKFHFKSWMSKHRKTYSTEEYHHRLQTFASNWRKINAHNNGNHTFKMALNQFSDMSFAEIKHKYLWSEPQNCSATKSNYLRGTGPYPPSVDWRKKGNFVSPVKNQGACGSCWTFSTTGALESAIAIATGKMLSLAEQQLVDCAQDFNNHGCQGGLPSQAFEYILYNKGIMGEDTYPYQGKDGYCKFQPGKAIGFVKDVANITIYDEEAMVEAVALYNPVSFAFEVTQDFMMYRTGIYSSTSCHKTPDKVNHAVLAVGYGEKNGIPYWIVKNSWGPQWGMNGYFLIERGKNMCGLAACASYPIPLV
As to the kind of experiment: Inhibition of human recombinant cathepsin H.

For series [14], the target named is T4, Cathepsin G (Homo sapiens, UniProt P08311).
T4 sequence (P08311 whole entry): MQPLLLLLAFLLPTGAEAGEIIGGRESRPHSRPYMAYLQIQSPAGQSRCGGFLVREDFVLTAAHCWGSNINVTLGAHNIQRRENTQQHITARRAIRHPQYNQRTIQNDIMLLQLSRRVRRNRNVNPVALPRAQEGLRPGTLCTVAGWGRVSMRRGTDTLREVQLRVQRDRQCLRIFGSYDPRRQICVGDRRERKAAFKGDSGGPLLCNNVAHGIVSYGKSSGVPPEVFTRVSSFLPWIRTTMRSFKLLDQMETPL
As to the kind of experiment: Inhibition of human recombinant cathepsin G.

Series [15] deals with Rattus norvegicus. Put plainly: In vivo inhibition of DPP1 in po dosed naive rat assessed as inactivation of neutrophil elastase in bone marrow cell lysates administered as bid for 8 days. The class given is functional, organism-based.
The test system of series [16] is Rattus norvegicus. As to the kind of experiment: In vivo inhibition of DPP1 in po dosed naive rat assessed as inactivation of proteinase 3 in bone marrow cell lysates administered as bid for 8 days. The class given is functional, organism-based.
A short description of series [17]: Intrinsic clearance in human liver microsomes at 1 uM after 5 to 30 mins by LC-MS/MS method. The class given is ADME. The following applies: read-out: CLH. The method, boiled down:
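Human liver microsome stability, with intrinsic clearance given in µL/min/mg.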
Background: Liver microsomes are vesicles of endoplasmic reticulum, rich in cytochrome P450 enzymes.

A short description of series [18]: Intrinsic clearance in human hepatocytes at 1 uM after 5 to 120 mins by LC-MS/MS method. The series is classed as ADME, cell-based, Hepatocyte. The method, boiled down: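 Intrinsic clearance in human hepatocytes, given in µL/min/10^6 cells.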
The nature of series [19]: Intrinsic clearance in rat hepatocytes at 1 uM after 5 to 120 mins by LC-MS/MS method. The class given is ADME, cell-based, Hepatocyte. The method, boiled down: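 Hepatocyte intrinsic clearance for rat and dog, given in µL/min/10^6 cells.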
Series [20] in a line: Apparent permeability across basolateral to apical side in human Caco2 cells at 10 uM after 2 hrs by LC-MS/MS method. The class given is ADME, cell-based. To be noted: Caco-2. The method, boiled down: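 Caco-2 bidirectional permeability run as P_app, given in cm/s x 10^-6.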
Series [21] can be described thus: Half life in Sprague-Dawley rat at 1 mg/kg, iv or 3 mg/kg, po. The class given is ADME, organism-based. To be noted: in vivo.
A short description of series [22]: Oral bioavailability in Sprague-Dawley rat at 3 mg/kg. The class given is ADME, organism-based. To be noted: in vivo.
Series [23] in a line: physchem. The following applies: phosphate buffered saline, pH 7.4.
The nature of series [24]: physchem. To be noted: octanol/water, pH 7.4.

The term Papp A→B denotes how fast a substance crosses the layer from the apical side. In general, Papp B→A refers to the apparent permeability from the basolateral to the apical side of a cell layer. A word on the half-life: it is the time in which the quantity being followed falls by half. High values mean slow decline, low ones rapid decline. In general, bioavailability refers to dose-corrected exposure relative to a reference, in per cent. Low readings indicate poor availability, high ones good availability. By pIC50 is commonly meant the negative decadic logarithm of the IC50, by convention in mol/L. By solubility (kinetic) is commonly meant the concentration staying in solution when a stock, usually in DMSO, is diluted into the medium. The logD is the decadic logarithm of the distribution of all forms, ionised or not, between an organic phase and buffer at a given pH. A higher logD goes with higher lipophilicity. Consider `Cn1c(=O)oc2ccc(-c3ccc(C[C@@H](C#N)NC(=O)[C@@H]4CNCCCO4)cc3)cc21` [BRENSOCATIB], for which the CLH is less than 3.5 µL/min/10^6 cells in series [1], less than 1 µL/min/1e6 cells in series [18] and 1.9 µL/min/1e6 cells in series [19]. The Papp A→B at 1 h, 10 µM in [2] is 9.2 ×10⁻⁶ cm/s. In addition, in series [3], the Papp B→A at 1 h, 10 µM is 58 ×10⁻⁶ cm/s. The intrinsic clearance (CLint) in series [4] was less than 3.5 µL/min/10^6 cells. Besides, the fraction unbound at 6 h, 10 µM in series [5] is 0.3. The figures for the half-life in series [6] and in series [21] were 300 min and 420 min, respectively. Besides, the values for the bioavailability in series [7] and in series [22] were 75% and 30%, respectively. Further, the Vd in [8] amounted to 11 L/kg. Further, the pIC50 in series [9] was 7.70; in [10], 7.80; in [11], less than 4.70; in series [12], less than 4.70; in series [13] it was less than 4.70; in series [14], less than 4.70. In addition, the inhibition entry in series [15] and in series [16] was “Dose-dependent effect” each time. Further, the microsomal CLint at 1 µM in series [17] was less than 3 µL/min/mg. In [20], the Papp B→A at 2 h, 10 µM was determined as 27 ×10⁻⁶ cm/s. For the same compound, in [23], the kinetic solubility at 2 h amounted to 180 µM (≈ 75.7 µg/mL). The compound further had a logD at 10 µM in series [24] of 0.8.
